Here are results for five molecules from ChEMBL document CHEMBL1121813, “Dihydrochalcone sweeteners. A study of the atypical temporal phenomena” (1981).

What all share (assay type): functional
For test [1], the species on record is Homo sapiens. Nature of the test: Sweet character at a concentration of 252 ppm (mean value). A digest of the protocol:
(§1)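 Trained human sensory panel (Swartz method) tasted dilute aqueous solutions of the compounds, which had to be ≥95 weight percent pure and free of mutagenicity and toxicity. Taste character is reported as the mean value with 2S_m limits. Data deviating excessively at the 95% confidence level were rejected by the t-value method.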

The species entered for test [2] is Homo sapiens. Nature of the test: Sour character at a concentration of 252 ppm (mean value). A digest of the protocol: as §1
Test [3] is filed under the species Homo sapiens. Nature of the test: Percentage of judgments reporting an aftertaste at a concentration of 252 ppm and character thereof; Bitter. A digest of the protocol:
(§2)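 Trained judges tasted aqueous solutions of the compounds, which had to be ≥95 weight percent pure and to have passed mutagenicity and single oral dose toxicity screening. The value is the percentage of panel judgments reporting an aftertaste. Where given, its character is recorded as sweet, bitter or bitter-sweet.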

The species entered for test [4] is Homo sapiens. Nature of the test: Intensity calculated on a weight basis relative to an 85500 ppm sucrose solution at a concentration of 252 ppm (mean value). A digest of the protocol:
(§3)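 Trained human panel tasted aqueous solutions of purity-checked (≥95 weight percent) compounds cleared for mutagenicity and mouse oral toxicity. Weight-basis intensity I_w = perceived intensity × (85500 ppm sucrose / compound concentration in ppm). The mean is reported with 2S_m limits; data deviating excessively at 95% confidence were rejected by the t-value method.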

Test [5] is filed under the species Homo sapiens. Briefly: Experimentally determined perceived intensity of compound at a concentration of 252 ppm (mean value). A digest of the protocol: (§4)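 Trained human sensory panel of judges tasted aqueous solutions of the compound. Samples had to be ≥95 weight % pure (HPLC, proton titration, Karl Fischer), non-mutagenic in five Salmonella typhimurium strains with and without microsomal activation, and non-toxic in a single-oral-dose mouse test. Perceived intensity (Ip) was read from time–intensity curves at 4- or 6-s intervals and averaged. Outliers at the 95% level were rejected by t-value. Values reported as mean (2Sm).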

The species named for test [6] is Homo sapiens. Briefly: Bitter character at a concentration of 252 ppm (mean value). A digest of the protocol:
(§5)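 Trained human panel tasted aqueous solutions. Each judge reported whether there was an aftertaste and its character (sweet, bitter or bitter-sweet). The value is the percentage of judgments reporting a bitter aftertaste.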

For test [7], the species on record is Homo sapiens. Nature of the test: Number of taste judgments per compound.
For test [8], the species on record is Homo sapiens. Briefly: Sweet / Bitter character at a concentration of 252 ppm (mean value).
The species named for test [9] is Homo sapiens. Nature of the test: Intensity calculated on a molar basis relative to a 0.25 M sucrose solution at a concentration of 252 ppm (mean value). A digest of the protocol: (§6)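 Trained human judges tasted aqueous solutions of the test compound; compounds were first required to be ≥95 weight percent pure and free of mutagenicity (five Salmonella typhimurium strains, ± microsomal activation) and of single oral dose mouse toxicity. Molar intensity I_m = perceived intensity × (0.25 M sucrose / compound molar concentration). The mean is reported with 2S_m limits; outliers were rejected at 95% confidence by t-value.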

For test [10], the species on record is Homo sapiens. Nature of the test: Salty character at a concentration of 252 ppm (mean value). A digest of the protocol:
as §1

For test [11], the species on record is Homo sapiens. Briefly: Other taste character at a concentration of 252 ppm (mean value). A digest of the protocol: as §1
For test [12], the species on record is Homo sapiens. Nature of the test: Intensity calculated on a weight basis relative to an 85500 ppm sucrose solution at a concentration of 2000 ppm (mean value). A digest of the protocol:
as §3

The species entered for test [13] is Homo sapiens. Nature of the test: Bitter character at a concentration of 2000 ppm (mean value). A digest of the protocol: as §5
For test [14], the species on record is Homo sapiens. Briefly: Other taste character at a concentration of 2000 ppm (mean value). A digest of the protocol: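 Trained human panel tasted aqueous solutions of each compound. Aftertaste is scored as the percentage of judgments reporting one, with its character coded sweet (s), bitter (b) or bitter-sweet (bs).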
The species named for test [15] is Homo sapiens. Nature of the test: Experimentally determined perceived intensity of compound at a concentration of 2000 ppm (mean value). A digest of the protocol:
as §4

The species entered for test [16] is Homo sapiens. Nature of the test: Sweet / Bitter character at a concentration of 2000 ppm (mean value); 0/100.
The species entered for test [17] is Homo sapiens. Briefly: Percentage of judgments reporting an aftertaste at a concentration of 2000 ppm and character thereof. A digest of the protocol:
as §2

The species entered for test [18] is Homo sapiens. Briefly: Sweet character at a concentration of 2000 ppm (mean value). A digest of the protocol:
as §1

Test [19] is filed under the species Homo sapiens. Briefly: Intensity calculated on a molar basis relative to a 0.25 M sucrose solution at a concentration of 2000 ppm (mean value). A digest of the protocol:
as §6

The species entered for test [20] is Homo sapiens. Nature of the test: Salty character at a concentration of 2000 ppm (mean value). A digest of the protocol: as §1
The species named for test [21] is Homo sapiens. Briefly: Sour character at a concentration of 2000 ppm (mean value). A digest of the protocol:
as §1

Test [22] is filed under the species Homo sapiens. Briefly: Sweet character at a concentration of 501 ppm (mean value).
For test [23], the species on record is Homo sapiens. Nature of the test: Experimentally determined perceived intensity of compound at a concentration of 501 ppm (mean value). A digest of the protocol:
as §4

The species entered for test [24] is Homo sapiens. Briefly: Percentage of judgments reporting an aftertaste at a concentration of 501 ppm and character thereof.
Test [25] is filed under the species Homo sapiens. Briefly: Intensity calculated on a weight basis relative to an 85500 ppm sucrose solution at a concentration of 501 ppm (mean value). A digest of the protocol: as §3
Test [26] is filed under the species Homo sapiens. Briefly: Bitter character at a concentration of 501 ppm (mean value). A digest of the protocol:
as §5

Test [27] is filed under the species Homo sapiens. Nature of the test: Sour character at a concentration of 501 ppm (mean value).
The species entered for test [28] is Homo sapiens. Briefly: Sweet / Bitter character at a concentration of 501 ppm (mean value); 0/100.
The species named for test [29] is Homo sapiens. Briefly: Intensity calculated on a molar basis relative to a 0.25 M sucrose solution at a concentration of 501 ppm (mean value). A digest of the protocol: as §6
For test [30], the species on record is Homo sapiens. Nature of the test: Salty character at a concentration of 501 ppm (mean value).
Test [31] is filed under the species Homo sapiens. Nature of the test: Other taste character at a concentration of 501 ppm (mean value). A digest of the protocol: as §1
For test [32], the species on record is Homo sapiens. Nature of the test: Intensity calculated on a weight basis relative to an 85500 ppm sucrose solution at a concentration of 248 ppm (mean value). A digest of the protocol: as §3
The species entered for test [33] is Homo sapiens. Briefly: Sour character at a concentration of 248 ppm (mean value).
For test [34], the species on record is Homo sapiens. Briefly: Salty character at a concentration of 248 ppm (mean value).
Test [35] is filed under the species Homo sapiens. Nature of the test: Bitter character at a concentration of 248 ppm (mean value). A digest of the protocol:
as §5

The species named for test [36] is Homo sapiens. Nature of the test: Experimentally determined perceived intensity of compound at a concentration of 248 ppm (mean value). A digest of the protocol:
as §4

The species named for test [37] is Homo sapiens. Nature of the test: Sweet / Bitter character at a concentration of 248 ppm (mean value); 8/92.
The species named for test [38] is Homo sapiens. Nature of the test: Sweet character at a concentration of 248 ppm (mean value).
The species named for test [39] is Homo sapiens. Briefly: Intensity calculated on a molar basis relative to a 0.25 M sucrose solution at a concentration of 248 ppm (mean value). A digest of the protocol: as §6
For test [40], the species on record is Homo sapiens. Nature of the test: Other taste character at a concentration of 248 ppm (mean value). A digest of the protocol:
as §1

The species named for test [41] is Homo sapiens. Nature of the test: Percentage of judgments reporting an aftertaste at a concentration of 248 ppm and character thereof. A digest of the protocol: as §2
Test [42] is filed under the species Homo sapiens. Briefly: Sweet character at a concentration of 54 ppm (mean value).
The species named for test [43] is Homo sapiens. Briefly: Experimentally determined perceived intensity of compound at a concentration of 54 ppm (mean value). A digest of the protocol:
as §4

Test [44] is filed under the species Homo sapiens. Nature of the test: Percentage of judgments reporting an aftertaste at a concentration of 54 ppm and character thereof.
The species entered for test [45] is Homo sapiens. Nature of the test: Intensity calculated on a weight basis relative to an 85500 ppm sucrose solution at a concentration of 54 ppm (mean value). A digest of the protocol:
as §3

The species entered for test [46] is Homo sapiens. Nature of the test: Bitter character at a concentration of 54 ppm (mean value). A digest of the protocol:
as §5

For test [47], the species on record is Homo sapiens. Nature of the test: Intensity calculated on a molar basis relative to a 0.25 M sucrose solution at a concentration of 54 ppm (mean value). A digest of the protocol:
as §6

Test [48] is filed under the species Homo sapiens. Briefly: Sour character at a concentration of 54 ppm (mean value).
For test [49], the species on record is Homo sapiens. Briefly: Sweet / Bitter character at a concentration of 54 ppm (mean value); 14/86.
Test [50] is filed under the species Homo sapiens. Nature of the test: Salty character at a concentration of 54 ppm (mean value).
For test [51], the species on record is Homo sapiens. Nature of the test: Other taste character at a concentration of 54 ppm (mean value). A digest of the protocol:
as §1

For `O=C(O)CCc1cccc(O)c1`, the Taste character turned out to be 0 in [1]; 96 in test [2]; 4 in test [6]; 0 in test [8]; 0 in test [10]; 0 in test [11]. Also, the Judgments in test [3] is recorded as 38; in test [7] it was 8. Besides, in [4], the IW is recorded as 160. Moreover, in [5], the IP is 0.46. Moreover, the IM in test [9] is 80.

As to `CC(=O)c1c(O)cc(OCC(=O)[O-])cc1O.[Na+]`, the IW in [12] is given as 10. In addition, the Taste character in test [13] amounted to 100; in test [14] it was 0; in [16] it was 0; in [18], 0; in [20], 0; in test [21] it was 0. In test [15], this molecule registered an IP of 0.25. The Judgments in test [7] is listed as 1; in test [17], 0. Besides, the IM in test [19] is 0.

Regarding `O=C([O-])COc1cc(O)c(C(=O)CCc2ccccc2)c(O)c1.[Na+]`, the Taste character in test [22] stood at 0; in test [26], 79; in [27], 0; in [28] it was 0; in [30], 0; in test [31], 21. The same molecule returned an IP in [23] of 0.91. Further, the Judgments in test [24] is reported as 100; in test [7] it was 12. Also, the IW in test [25] is 160. For the same molecule, the IM in [29] is 150.

On to `O=C([O-])COc1cc(O)c(C(=O)CCc2ccc(O)c(O)c2)c(O)c1.[Na+]`, for which, in test [32], the IW is reported as 52. The Taste character in test [33] amounted to 0; in [34], 0; in test [35] it was 33; in [37], 8; in test [38], 3; in [40], 64. Also, the IP in test [36] is recorded as 0.15. In addition, the values for the Judgments in test [7] and in test [41] were 12 and 38, respectively. The IM in test [39] is on record as 56.

For `COc1ccc(CC(=O)c2c(O)cc(O)cc2O)cc1O`, the Taste character was determined as 11 in test [42]; 70 in test [46]; 0 in test [48]; 14 in test [49]; 0 in test [50]; 19 in test [51]. The molecule also showed an IP in test [43] of 0.11. For the same molecule, the Judgments in test [44] came out at 0; in test [7] it was 12. Moreover, the IW in [45] is 170. Further, the IM in test [47] is 150.
